Screens deposited in PubChem by several laboratories.
Only some compounds are listed: those with a hit (about 4.8% of all), similar ones and a draw of the others.
NR3A LBD binder: binders of NR3A ligand-binding domain, primary screen, biophysical, differential scanning fluorimetry, uHTS; Glutamate receptor ionotropic, NMDA 3A (GRIN3A) ligand-binding domain; NR3A LBD differential scanning fluorimetry, Tm shift; 0% = protein alone, 100% = glycine-bound protein; Tm shift relative to glycine control, % at 25 µM; 2.5% of 340,000 active;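 active = melting temperature shift of at least 10% of the positive control shift, at one fixed dose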
UCH37 DUB inh: inhibitors of human UCH37 deubiquitinase, primary screen, biochemical, Ub-AMC cleavage, fluorescence. Ubiquitin carboxyl-terminal hydrolase isozyme L5 (Homo sapiens), Q9Y5K5. purified proteasome/UCH37. inhibition, % (no concentration beside the values). 0.33% of 330,000 active. AID 588478, 2011;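 active = mean inhibition over replicate wells above about 20%, limit read from the data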;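 also: 0% = compound-free wells with enzyme and 100% = wells lacking proteasome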
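Assay system: Proteasome-bound UCH37. Buffer or medium: pH 7.4 Tris-HCl (50 mM) with ovalbumin, ATP-MgCl2, DTT. Incubation: 30 min preincubation with enzyme, 25 min cleavage at room temperature. Measured by: fluorescence, ex 355 nm, em 460 nm. Read-out basis: percent inhibition. Control set: wells without proteasome as full block, compound-free enzyme plus substrate as uninhibited.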
PAFAH2 inh: PAFAH2 enzyme inhibitors, primary screen, biochemical, fluorescence polarization, human. Platelet-activating factor acetylhydrolase 2, cytoplasmic (Homo sapiens), Q99487. recombinant PAFAH2, FP-rhodamine activity probe. inhibition, % at 3.39 µM. 0.99% of 340,000 active. AID 492956, 2010;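 active = inhibition above the mean over all tested compounds plus 3 SD, cut at about 30% in these data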;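 also: inhibitors block probe labeling of enzyme so polarization drops; 0% = enzyme with DMSO and 100% = wells lacking PAFAH2 protein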
PAFAH1B2 inh: PAFAH1B2 enzyme inhibitors, primary screen, biochemical, fluorescence polarization, human; inhibition, % at 3.39 µM; recombinant PAFAH1B2, FP-rhodamine activity probe; 1.2% of 340,000 active; Platelet-activating factor acetylhydrolase IB subunit alpha2 (Homo sapiens), P68402;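 active = inhibition above the mean of all tested compounds plus 3 SD, cut at about 24% in these data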;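 also: 0% = enzyme with DMSO and 100% = wells lacking PAFAH1B2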
PAFAH1B3 FP inh: PAFAH1B3 enzyme inhibitors, primary screen, biochemical, fluorescence polarization, human. Platelet-activating factor acetylhydrolase IB subunit alpha1 (Homo sapiens), Q15102. AID 492972, 2010. recombinant PAFAH1B3, FP-rhodamine probe. inhibition, % at 3.39 µM. 0.28% of 340,000 active;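 active = inhibition above the screen-wide average of all tested compounds plus 3 SD, cut at about 25% in these data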;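 also: 0% = enzyme with DMSO only and 100% = wells lacking PAFAH1B3 protein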
pPAFAH inh: pPAFAH enzyme inhibitors, primary screen, biochemical, fluorescence polarization, human; Platelet-activating factor acetylhydrolase (Homo sapiens), Q13093; recombinant pPAFAH, FP-rhodamine probe fluorescence polarization; inhibition, % at 3.39 µM; 1.5% of 330,000 active; AID 463082, 2010;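 active = inhibition above the mean inhibition across the screen plus 3 SD, cut at about 25% in these data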;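 also: inhibitors block binding of the rhodamine activity-based probe so polarization drops; 0% = enzyme with DMSO and 100% = wells lacking pPAFAH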
Target sequence (Q13093 whole entry, looked up): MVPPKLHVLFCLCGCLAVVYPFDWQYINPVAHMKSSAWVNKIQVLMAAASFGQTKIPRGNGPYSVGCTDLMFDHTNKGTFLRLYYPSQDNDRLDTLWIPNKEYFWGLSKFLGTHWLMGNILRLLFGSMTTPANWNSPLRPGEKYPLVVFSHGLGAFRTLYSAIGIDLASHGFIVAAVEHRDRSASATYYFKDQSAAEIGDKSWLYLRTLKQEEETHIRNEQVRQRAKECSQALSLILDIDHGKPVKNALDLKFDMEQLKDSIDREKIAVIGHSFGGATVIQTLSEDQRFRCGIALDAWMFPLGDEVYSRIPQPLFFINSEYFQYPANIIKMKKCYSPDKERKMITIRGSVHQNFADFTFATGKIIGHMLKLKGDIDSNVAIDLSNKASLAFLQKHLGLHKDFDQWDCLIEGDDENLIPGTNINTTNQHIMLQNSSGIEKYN
* = called active by the depositor; nt = no result given.

SMILES	NR3A LBD binder	UCH37 DUB inh	PAFAH2 inh	PAFAH1B2 inh	PAFAH1B3 FP inh	pPAFAH inh
CC(=NN1CCN(Cc2ccc(Cl)cc2)CC1)c1ccc(F)cc1	nt	2	nt	nt	nt	nt
O=C(NN=Cc1ccncc1)c1cc(-c2ccc(Br)s2)[nH]n1	nt	1	nt	nt	nt	nt
[N-]=C=C1C(=S)NC(=O)[C@H]([n+]2ccccc2)[C@H]1c1ccc(Cl)cc1	12*	nt	13	2	1	12
Cc1ccc(OCC(=O)Nc2ccc(N3CCCC3)cc2)cc1C	-20	2	16	3	11	30*
COc1cccc(Nc2nc(-c3ccccc3)nc3ccccc23)c1	37*	-159	-22	-3	5	-12
COc1ccc(S(=O)(=O)NN=Cc2ccc(OC)c(COc3ccc(C)cc3[N+](=O)[O-])c2)cc1	nt	1	nt	nt	nt	nt
COc1ccc(N=Cc2oc3ccc4ccccc4c3c2O)cc1	15*	1	15	4	-6	19
C=CCOc1c(Br)cc(/C=N/Nc2ccc(C(=O)O)cc2)cc1OCC	-1	nt	16	3	6	30*
COc1cc(C=NN(C)C2=NS(=O)(=O)c3ccccc32)cc(OC)c1OC	nt	-40	nt	nt	nt	nt
Cc1ccc(NC(=O)c2ccccc2)cc1	6	0	-3	4	14	3
Cc1cc(S(=O)(=O)Nc2ccc(C(=O)NCC3CCCO3)cc2)ccc1F (centres undefined)	nt	nt	nt	nt	nt	3
CCOC(=O)c1cc(CC)sc1NC(=O)C1CC(=O)NN1Cc1ccccc1 (centres undefined)	7	2	-11	1	3	32*
COC(=O)c1ccc(NC(=O)C(=O)N2CCN(C(=S)NCCc3ccccc3)CC2)cc1	15*	2	-3	3	-1	0
CCC(=O)Nc1ccc(Cl)c(NC(=S)NC(=O)COc2ccc(Cl)cc2)c1	26*	1	-5	4	12	-11
CC1(C)CC(=O)CC(=NNC(=S)NCc2ccccc2)C1	nt	5	nt	nt	nt	nt
Cc1ccc(NS(=O)(=O)c2ccc(Cl)c(NC(=S)NC(=O)C3CCCCC3)c2)cc1Cl	33*	3	-51	-26	-51	-24
Cc1cccc(NC(=O)c2ccc(NS(=O)(=O)c3c(C)noc3C)cc2)c1	29*	3	-1	4	3	13
COc1ccc(C2CC(c3cc(Br)ccc3F)n3nnnc3N2)cc1 (centres undefined)	1	-8	-2	8	1	7
O=C(CN1CCN(S(=O)(=O)c2ccc(Cl)cc2)CC1)Nc1ccc(F)cc1F	-2	5	-2	28*	6	1
O=C(NCCN1CCCCC1)c1ccc(Oc2cc(Cl)cc(Cl)c2)o1	-1	2	nt	nt	nt	6
CC(=NNC(=O)c1ccn(C)n1)c1ccc(NC(=O)C2CCCC2)cc1	nt	1	nt	nt	nt	nt
COC(=O)c1nn(-c2ccccc2)c(Sc2ccc(Br)cc2)c1C=NO	nt	0	nt	nt	nt	nt
O=C(NN=Cc1cccnc1)c1cc(-c2ccc(Cl)cc2)nc2ccccc12	nt	1	nt	nt	nt	nt
O=C(CCCN1C(=O)/C(=C/c2cccs2)SC1=S)Nc1cccc(C(=O)O)c1	-2	6	6	9	8	2
O=C(O)c1cccc(N2C(=O)/C(=C/c3ccc(SCc4ccc(Cl)cc4)o3)SC2=S)c1	15*	14	23	34*	15	nt
CC(NC(=O)c1ccccc1NS(=O)(=O)c1ccc(CCC(=O)O)cc1)c1ccccc1 (centres undefined)	1	-8	2	28*	6	3
CC(=NNC(=O)c1ccccc1O)c1ccc(NC(=O)c2ccccc2)cc1	nt	-1	nt	nt	nt	nt
CN(C)CCN=Cc1c(O)n(-c2ccc(S(=O)(=O)N3CCOCC3)cc2)c(=O)c2ccccc12	14*	6	4	-1	2	nt
C#CCn1cc(/C=N/NC(=O)c2cc3ccccc3o2)c2ccccc21	13*	nt	2	6	6	5
CC(C)(O)c1ccc2c(c1)CCC1C(C)(C(=O)O)CCCC21C (centres undefined)	-3	-2	-4	4	-1	2
